What all share (format): biochemical
Test [1] concerns the target α-glucosidase (Saccharomyces cerevisiae, UniProt P53341). Briefly: inhibitory kinetic assay on α-glucosidase.
Test [2] has as its target T1, aldose reductase (Rattus norvegicus, UniProt P07943). The experiment in a line: aldose reductase inhibition assay.
For test [3], the target named is T1, aldose reductase. The experiment in a line: inhibitory kinetic assay on aldose reductase. The gist of the method:
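Aldose reductase from rat lens tissue. Reactions held NADPH (0.3 mM), phosphate buffer (100 mM, pH 6.2) and lithium sulfate (0.6 mM), with DL-glyceraldehyde substrate at several concentrations, with or without test compound, at 37 °C for 10 min. NADPH decrease was read at 340 nm. Rates were fitted by nonlinear Michaelis–Menten regression with Lineweaver–Burk, Dixon and slope secondary plots to derive Km, Vmax and Ki.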

Chain of α-glucosidase (P53341 whole entry): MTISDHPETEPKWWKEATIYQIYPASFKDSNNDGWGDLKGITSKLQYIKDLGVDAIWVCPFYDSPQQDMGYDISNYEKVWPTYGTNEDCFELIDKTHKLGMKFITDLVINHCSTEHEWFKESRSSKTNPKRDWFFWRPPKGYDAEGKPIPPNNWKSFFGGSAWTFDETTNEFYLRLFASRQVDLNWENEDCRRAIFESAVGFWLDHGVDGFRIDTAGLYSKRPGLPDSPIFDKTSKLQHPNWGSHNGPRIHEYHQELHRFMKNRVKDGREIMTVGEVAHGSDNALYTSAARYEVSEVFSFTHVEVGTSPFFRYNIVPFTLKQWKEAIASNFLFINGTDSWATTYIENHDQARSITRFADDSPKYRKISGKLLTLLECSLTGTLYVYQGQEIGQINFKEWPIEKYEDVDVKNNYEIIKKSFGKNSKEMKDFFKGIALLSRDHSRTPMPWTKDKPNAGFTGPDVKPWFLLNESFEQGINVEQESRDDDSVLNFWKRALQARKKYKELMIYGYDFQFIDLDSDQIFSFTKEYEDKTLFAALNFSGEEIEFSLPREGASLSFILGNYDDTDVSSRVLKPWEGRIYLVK

Turning to `COc1cc(O)cc(/C=C/c2ccc(O)cc2)c1` [pinostilbene, 3-methoxy-4′,5-dihydroxy-trans-stilbene], the results for the Ki in test [1] and in test [3] were 14.3 ± 1.49 µM and 60 ± 4.64 µM, respectively. For the same compound, the “inhibition type against α-glucosidase” value in test [1] (Vmax decreased, Km fixed) is “noncompetitive-type inhibition”. Also, in test [2], the IC50 (usually the concentration that inhibits the measured activity by half) came out at 55.4 ± 4.31 µM. Moreover, the “inhibition type against aldose reductase” value in test [3] (Vmax decreased, Km fixed) was “noncompetitive-type inhibition”.

Regarding `COc1cc(/C=C/c2ccc(O)cc2)cc(OC)c1` [pterostilbene], the “effect on aldose reductase inhibition (in words)” value in test [2] (0–10 mM tested, data not shown) was “weak effect”.
